These results are taken from ChEMBL document CHEMBL4130600, “Keikipukalides, Furanocembrane Diterpenes from the Antarctic Deep Sea Octocoral Plumarella delicatissima” (J Nat Prod, 2018).

Structures are written as SMILES. The source made the active and inactive calls. No cut-off for these calls is given here.

The subject of experiment [1] is Staphylococcus aureus. Nature of the experiment: Antibacterial activity against drug-resistant Staphylococcus aureus. The experiment is classed as functional, organism-based.
The test system of experiment [2] is A549. The experiment can be described thus: Cytotoxicity against human A549 cells after 72 hrs by CellTiter 96 AQueous one solution cell proliferation assay. The experiment is classed as cell-based. The note with it: A549, 72 h. The gist of the method: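 A549 cells seeded at 1440 cells/well in F12K with 10% FBS and 1% penicillin–streptomycin, with compounds in doubling dilutions from 50 μg/mL final. Incubated 72 h at 37 °C, 5% CO2. MTS added 4 h before the end, OD read at 490 nm. Controls were cells with media and media alone.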

For experiment [3], the system named is Enterobacter. Nature of the experiment: Antibacterial activity against drug-resistant Enterobacter. It counts as functional, organism-based.
In experiment [4] the test system is Enterococcus faecium. The experiment can be described thus: Antibacterial activity against drug-resistant Enterococcus faecium. The experiment is classed as functional, organism-based.
Experiment [5] concerns Klebsiella pneumoniae. The experiment can be described thus: Antibacterial activity against drug-resistant Klebsiella pneumoniae. It counts as functional, organism-based.
The test system of experiment [6] is Clostridioides difficile. The experiment can be described thus: Antibacterial activity against Clostridium difficile. It counts as functional, organism-based.
Experiment [7] relates to Pseudomonas aeruginosa. Nature of the experiment: Antibacterial activity against drug-resistant Pseudomonas aeruginosa. It counts as functional, organism-based.
Experiment [8] deals with Acinetobacter baumannii. The experiment can be described thus: Antibacterial activity against drug-resistant Acinetobacter baumannii. It counts as functional, organism-based.
Experiment [9] deals with Naegleria fowleri. Nature of the experiment: […] activity against Naegleria fowleri. The experiment is classed as functional, organism-based.
In experiment [10] the test system is Leishmania donovani. Nature of the experiment: Antileishmanial activity against Leishmania donovani MHOM/SD/75/1246/130 axenic amastigotes infected in mouse J774A.1 cells after 72 hrs by Draq5 staining based assay. The experiment is classed as functional, organism-based. The note with it: MHOM/SD/75/1246/130, J774.A1, 72 h. The essentials: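 Amastigotes grown axenically at 37 °C in RPMI 1640, pH 5.5, with Hepes, MES, hemin, xanthine, Tween-80 and 20% heat-inactivated FBS. Parasites added 10:1 to 2000 J774A.1 macrophages per well, 24 h at 37 °C, 5% CO2, then extracellular parasites washed off. Compounds from 10 μg/mL, 1:2 serial dilution, 72 h. Fixed in 2% paraformaldehyde, Draq5 stain, imaged; amastigotes per 500 macrophages counted for IC50.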

On to `C=C(C)[C@@H]1/C=C/[C@]23O[C@H]2[C@H](C[C@](C)(O)[C@@H](OC(C)=O)C2=CC(C=O)=C(C1)O2)OC3=O`, for which the outcome in [1], in [3], in [4], in [5], in [6] and in [7] was inactive. Besides, the result in experiment [8] and in [9] was inactive. In addition, the values for the IC50 in experiment [2] and in [10] were above 50 µM and 12 µM, respectively.
Consider `C=C(C)[C@@H]1CCC2=C[C@H](C[C@@]3(C)O[C@@H]3C3=CC(C=O)=C(C1)O3)OC2=O`, for which the result in experiment [1], in [3], in experiment [4], in experiment [5], in experiment [6] and in experiment [7] was inactive. In addition, the outcome in [8] and in experiment [9] was inactive. Further, the values for the IC50 in experiment [2] and in [10] were above 50 µM and 1.9 µM, respectively.
`CCCCCCCCCCCCCCCCOP(=O)([O-])OCC[N+](C)(C)C` [MILTEFOSINE] yielded a 50% inhibitory concentration (IC50) in experiment [10] of 6.2 µM. That is a single-digit micromolar value.
On to `C=C(C)[C@H]1CC2=C(C=O)C=C(O2)[C@H]2O[C@]2(C)C[C@H]2C=C(C(=O)O2)[C@@H](OC(C)=O)C1`, for which the outcome in experiment [1], in [3], in experiment [4], in experiment [5], in experiment [6] and in experiment [7] was inactive. In addition, the result in experiment [8] and in experiment [9] was inactive. The IC50 in experiment [2] was above 50 µM; in [10] it was 8.8 µM.
Turning to `C=C(C)[C@H]1CC2=C(C=O)C=C(O2)[C@H]2O[C@]2(C)C[C@@H]2OC(=O)/C(=C\[C@H]1OC(C)=O)[C@H]2OC(C)=O`, the result in [1], in experiment [3], in experiment [4], in experiment [5], in experiment [6] and in experiment [7] was inactive. For the same compound, the result in experiment [8] and in experiment [9] was inactive. Further, the concentration for half-maximal inhibition (IC50) in experiment [2] was above 50 µM; in [10], 8.5 µM.
Consider `C=C(C)[C@@H]1CC(=O)[C@H]2[C@H](C1)[C@@H]1C(=O)O[C@@H]3C[C@]4(C)O[C@H]2C(=O)[C@@H]4[C@H]13`, for which the result in experiment [1], in experiment [3], in experiment [4], in [5], in [6] and in experiment [7] was inactive. In addition, the result in experiment [8] and in [9] was inactive. Further, the IC50 in experiment [2] was above 50 µM; in [10], 4.4 µM.
Consider `C=C(C)[C@@H]1/C=C/[C@]23O[C@H]2[C@H](C[C@@]2(C)O[C@@H]2C2=CC(C=O)=C(C1)O2)OC3=O`, for which the result in experiment [1], in experiment [3], in [4], in experiment [5], in experiment [6] and in [7] was inactive. The outcome in experiment [8] and in [9] was inactive. The IC50 is above 50 µM in experiment [2] and above 28 µM in [10].
As to `C=C(C)[C@@H]1C/C=C2\C(=O)O[C@@H](C[C@@]3(C)O[C@@H]3C3=CC(C=O)=C(C1)O3)[C@@H]2OC(C)=O`, the outcome in [1], in [3], in experiment [4], in [5], in [6] and in experiment [7] was inactive. Also, the outcome in experiment [8] and in experiment [9] was inactive. Also, the IC50 in experiment [2] is above 50 µM; in experiment [10] it was 8.8 µM.
